# B1: Carminomycin 4-O-methyltransferase DnrK (Streptomyces peucetius), Q06528 (protein)
# chain: MTAEPTVAARPQQIDALRTLIRLGSLHTPMVVRTAATLRLVDHILAGARTVKALAARTDTRPEALLRLIRHLVAIGLLEEDAPGEFVPTEVGELLADDHPAAQRAWHDLTQAVARADISFTRLPDAIRTGRPTYESIYGKPFYEDLAGRPDLRASFDSLLACDQDVAFDAPAAAYDWTNVRHVLDVGGGKGGFAAAIARRAPHVSATVLEMAGTVDTARSYLKDEGLSDRVDVVEGDFFEPLPRKADAIILSFVLLNWPDHDAVRILTRCAEALEPGGRILIHERDDLHENSFNEQFTELDLRMLVFLGGALRTREKWDGLAASAGLVVEEVRQLPSPTIPYDLSLLVLAPAATGA
# Legend:
# [1] = substrate: Cc1cc(=O)oc2cc(O)ccc12; assay: Binding affinity to Streptomyces peucetius 4-O-methyltransferase DnrK assessed as maximal activity
# Summary of the method: (§1)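 N-His6-DnrK (10 μM), expressed in E. coli, was run in 50 mM Tris pH 8.0 at 37 °C with saturating AdoMet (1.6 mM). Acceptor was varied: carminomycin from 15 μM to […] as printed, or 4-methylumbelliferone from 150 μM to 10 mM. Methylated product was quantified by reversed-phase HPLC peak integration. Runs were in triplicate, and parameters came from Michaelis–Menten reciprocal plots.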
# [2] = substrate: Cc1cc(=O)oc2cc(O)ccc12; assay: Binding affinity to Streptomyces peucetius 4-O-methyltransferase DnrK assessed as catalytic constant; summary of the method: as §1
protein,measurement,setting,value
B1,Km,[1],1160 µM
same,kcat,[2],0.0006 s⁻¹
